From ChEMBL document CHEMBL1145287, “Docking and 3-D QSAR studies on indolyl aryl sulfones. Binding mode exploration at the HIV-1 reverse transcriptase non-nucleoside binding site and design of highly active N-(2-hydroxyethyl)carboxamide and N-(2-hydroxyethyl)carbohydrazide derivatives” (J Med Chem, 2005) come the findings set out here.

Common to all, as to details: Homo sapiens
Assay [1] concerns MT4. The experiment in a line: Compound concentration required to achieve 50% protection of infected MT-4 cells from K103N-Y181C strain was determined by the MTT method. Format: functional, cell-based. Put shortly: (§1)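 MT-4 cells (1 × 10⁴/well, RPMI 1640 + 10% FCS) exposed to serial compound dilutions (200 mM DMSO stock diluted in medium), infected with enough virus to give full cytopathicity by day 4; wt IIIB from H9/IIIB supernatant, Y181C and K103N–Y181C from NNRTI-selected passages.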

Assay [2] deals with MT4. The experiment in a line: Compound concentration required to achieve 50% protection of infected MT-4 cells from Y181C strain was determined by the MTT method. Format: functional, cell-based. The procedure, abridged: as §1
(In general: Tetrazolium dyes change colour on reduction, which living cells bring about.)

Assay [3] deals with MT4. The experiment in a line: Concentration required to achieve 50% protection of infected MT-4 cells from Y181C-HIV-1 strain. It counts as functional, cell-based. Put shortly: as §1
In assay [4] the test system is C8166. The experiment in a line: Compound concentration required to reduce the amount of p24 by 90% in wtIIIBinfected C8166 cells. It counts as functional. The procedure, abridged: (§2)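 Acute infection of C8166 cells (1 × 10⁴/well, RPMI 1640 with 10% FCS, 37 °C, 5% CO₂) by HIV-1 IIIB from persistently infected H9/IIIB supernatant, with a virus inoculum sized to cause complete cytopathicity at day 4, in the presence of serially diluted compound (DMSO stock diluted in medium). p24 antigen was measured by immunoenzymatic kit. Concentration giving 90% reduction of p24 reported.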

For assay [5], the system named is C8166. The experiment in a line: Concentration required to reduce the amount of p24 by 90% in C8166 cells infected with an efavirenz-resistant strain EFVR. Format: functional. Put shortly:
(§3)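 C8166 cells (1 × 10⁴/well) with serial compound dilutions (200 mM DMSO stock diluted in medium), infected with K103R/V179D/P225H virus selected from IIIB by passage in C8166 cells with efavirenz up to 2 μM (stock 3.0 × 10⁵ CCID₅₀/mL); 37 °C incubation; p24 measured by immunoenzymatic kit; value = concentration giving 90% p24 reduction.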

The test system of assay [6] is C8166. The experiment in a line: Concentration required to reduce the amount of p24 by 90% in wtIIIB-HIV-1-infected C8166 cells. Format: functional. The procedure, abridged:
as §2

In assay [7] the test system is C8166. The experiment in a line: Compound concentration required to reduce the amount of p24 by 90% in C8166 cells infected with an efavirenz-resistant strain EFVR carrying mutations K103R, V179D, and P225H. It counts as functional. Put shortly:
as §3

Assay [8] has as its system MT4. The experiment in a line: Concentration required to achieve 50% protection of infected MT-4 cells from K103N-Y181C. It counts as functional, cell-based. Put shortly: as §1
Assay [9] concerns MT4. The experiment in a line: (§4) Concentration required for 50% protection of infected MT-4 cells from wtIIIB-HIV-1-induced cytopathogenicity was determined by the MTT method. It counts as functional, cell-based. Put shortly:
(§5)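 MT-4 cells (1 × 10⁴/well, RPMI 1640 with 10% FCS, 37 °C, 5% CO₂) were infected with HIV-1 IIIB (H9/IIIB supernatant) at an inoculum causing complete cytopathicity by day 4, across graded compound concentrations. Viability was read by MTT, with cytotoxicity run in parallel on mock-infected cells. Concentration giving 50% protection reported as the mean of three experiments.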
(Protection from cytopathic effect is a common read-out in antiviral testing.)

Assay [10] deals with MT4. The experiment in a line: Protection of infected MT-4 cells from wtIIIB-HIV-1-induced cytopathogenicity. It counts as functional, cell-based. Put shortly:
as §5

The test system of assay [11] is MT4. The assay is described as §4. It counts as functional, cell-based. Put shortly: as §1
The source holds these as a separate data set.

With `Cc1ccnc2c1NC(=O)c1cccnc1N2C1CC1` [NEVIRAPINE], the concentration for a half-maximal effect (EC50) in the assay with MT4 [1], in the assay with MT4 [2], with MT4 [3] and with MT4 [8] was greater than 30000 nM in each case. In addition, the EC90 – broadly, the point of the concentration-response curve where the effect stands at 90% – with C8166 [4] was 120 nM; in the assay with C8166 [5], greater than 30000 nM; in the assay with C8166 [6], 120 nM; with C8166 [7], greater than 30000 nM.

Consider `O=C1Nc2ccc(Cl)cc2[C@@](C#CC2CC2)(C(F)(F)F)O1` [EFAVIRENZ], for which the EC50 in the assay with MT4 [1] and with MT4 [8] was 150 nM in each case. For the same molecule, the EC90 came out at 8 nM in the assay with C8166 [4], 1800 nM in the assay on C8166 [5], 8 nM in the assay with C8166 [6] and 1800 nM in the assay on C8166 [7].

Take `Cc1cc(C)cc(S(=O)(=O)c2c(C(=O)NCCO)[nH]c3ccc(Cl)cc23)c1`: the EC50 – broadly, the concentration giving half of the maximal effect – in the assay with MT4 [1] is 500 nM; in the assay on MT4 [9] it was 1 nM; in the assay with MT4 [2], 10 nM; with MT4 [3] it was 10 nM; in the assay with MT4 [10], 1 nM; with MT4 [11] it was 1 nM. Moreover, the EC50 in the assay with MT4 [8] stood at 500 nM. For the same molecule, the EC90 with C8166 [4] amounted to 5 nM; in the assay on C8166 [5], 100 nM; in the assay with C8166 [6], 5 nM; in the assay on C8166 [7], 100 nM.

Turning to `Cc1cc(C)cc(S(=O)(=O)c2c(C(=O)NNCCO)[nH]c3ccc(Cl)cc23)c1`, the EC50 in the assay on MT4 [1] is 10000 nM; with MT4 [9], 1 nM; in the assay with MT4 [2], 30 nM; with MT4 [3], 30 nM; in the assay on MT4 [10], 1 nM; in the assay on MT4 [11], 1 nM. The molecule further registered an EC50 with MT4 [8] of 10000 nM. Moreover, the EC90 was 6 nM in the assay with C8166 [4], 200 nM in the assay on C8166 [5], 6 nM in the assay with C8166 [6] and 200 nM in the assay on C8166 [7].
